Reference: PubChem BioAssay
Inconclusive results are not listed.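 The calls were made as follows, unless noted: active = viability increase at or above a cutoff of the median across tested compounds plus 3 SD (cut at about 8.5% in these data, passing the limit was not always enough); inconclusive = some gains above the cutoff, reason not given; inactive = the rest.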

Key:
[1] = OD615 S. cerevisiae growth inhibition, permissive medium, pilot counter-assay, permissive growth control for S. cerevisiae lifespan shortening project (AID 705;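 active = growth inhibition above 25% in both replicates, a cutoff set 3 SD above the mean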); conditions: OD615, 24 h, at 10 µM, active compounds read high
Method in brief: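 System – S. cerevisiae with engineered DeaD lifespan system · Buffer or medium – SC raffinose/galactose permissive medium · Schedule – cells pre-grown 4 h, then 24 h compound exposure, 30 °C humidified · Technique – culture turbidity as optical density at 615 nm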

[2] = Restrictive medium S. cerevisiae growth inhibition, OD615, pilot screen of yeast lifespan reduction project, restrictive growth control (AID 706;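 active = growth inhibition above a set limit, 3 SD over mean compound inhibition, in both replicates, cut at about 43% in these data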;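 also: modified DeaD lifespan yeast strain shifted to restrictive glucose medium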); conditions: OD615, 48 h, at 10 µM, active compounds read high
Method in brief: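 Material: engineered S. cerevisiae DeaD strain / Medium: glucose-based CSMM-D restrictive medium / Compound: single dose of 10 µM compound final, 0.25% DMSO / Timing: 4 h pre-incubation, 48 h exposure at 30 °C / Technique: OD615 absorbance reading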

[3] = viability gain of MRP-1-high H69AR cells under doxorubicin, pilot screen, MRP-1 activator project, CellTiter-Glo, duplicate (AID 807); conditions: H69AR viability with doxorubicin, CellTiter-Glo luminescence; at 10 µM; active compounds read high;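 also: compound pretreatment 18-22 h then 72 h combined with doxorubicin; 0% = doxorubicin alone and 100% = vehicle without doxorubicin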
[4] = growth suppression of beta-catenin knockout HCT116, pilot screen, human colon tumor cells (AID 823;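 active = cell viability at or below a set limit in both duplicate runs, the limit being the all-compound median minus 4 SD, cut at about 23% in these data, passing the limit was not always enough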;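 also: 0% = wells killed by 20 µM Hyamine and 100% = untreated DMSO cell wells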); conditions: CellTiter-Glo, 60 h, at 10 µM, active compounds read low
[5] = growth suppression of PTEN-deleted HCT116, pilot screen, cell-based, HCT116 clonal line, CellTiter-Glo (AID 824;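 active = viability at or below 27.92% in each of two runs, the all-compound median minus 4 SD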;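 also: 0% = 20 µM Hyamine control and 100% = vehicle cell control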); conditions: 60 h, at 10 µM, active compounds read low
[6] = inhibitors of the yeast RAM network, pilot screen, dse1pr::URA3 reporter, 5-FOA selection (AID 869;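 active = inhibition over a set limit, the all-compound mean plus 3 SD, in both replicate runs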;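 also: 0% = DMSO wells with no growth and 100% = 10 µM 1-NA-PP1 with full growth; RAM network block rescues cells from 5-FOA so hits raise OD615 growth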); conditions: S. cerevisiae dse1pr::URA3 5-FOA growth, OD615, 2 d; at 10 µM; active compounds read high; strain carries analog-sensitive mutant Cbk1 kinase
[7] = RAM signaling pathway blockade in yeast – S. cerevisiae, Pdr1DBD-CYC8 efflux-inhibited sensitized strain, primary screen (AID 1298;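 active = RAM network inhibition above 8.4% in each of two replicates, 3 SD over the compound average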;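 also: 0% = DMSO untreated cells without growth and 100% = 10 µM 1-NA-PP1 full growth; higher means more yeast growth rescued from 5-FOA killing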); conditions: S. cerevisiae cbk1-as DSE1-URA3 strain, 5-FOA growth OD615, 2 d; at 50 µM; active compounds read high

CCN(CC)CCNC(=O)c1sc2nc(-c3ccccc3)cn2c1C
inactive: growth inhibition [1] -2.38% | growth inhibition [2] 6.54% | viability increase [3] -1.73% | viability [4] 83.2% | viability [5] 81.4% | inhibition [6] 0.06% | RAM network inhibition [7] 1.57%

COc1ccc(-c2nnc(SCC(=O)NC3CCCCC3)o2)cc1OC
inactive: growth inhibition [1] -3.22% | growth inhibition [2] 1.43% | viability increase [3] -2.07% | viability [4] 98.5% | viability [5] 98.4% | inhibition [6] 1.34% | RAM network inhibition [7] 2.65%

CCOC(=O)CSc1nc2nc(C)cc(C)n2n1
inactive: growth inhibition [1] 4.15% | growth inhibition [2] 6.3% | viability increase [3] -1.33% | viability [4] 101% | viability [5] 96% | inhibition [6] 2.5% | RAM network inhibition [7] 4.98%

C=CCn1c(=N)c(C(=O)OCC)cc2c(=O)n3cc(C)ccc3nc21
inactive: growth inhibition [1] 1.62% | growth inhibition [2] 0.61% | viability increase [3] -1.79% | viability [4] 87% | viability [5] 87.4% | inhibition [6] 1.7% | RAM network inhibition [7] 3.98%

Cc1noc(C)c1S(=O)(=O)N(CC(=O)Nc1ccc2c(c1)OCCO2)c1ccc(C(C)C)cc1
inactive: growth inhibition [1] -19.3% | growth inhibition [2] -5.11% | viability increase [3] -5.12% | viability [4] 56.8% | viability [5] 48.7% | inhibition [6] 1.71% | RAM network inhibition [7] 1.99%

CS/C(=N\S(=O)(=O)c1ccc(N)cc1)NS(=O)(=O)c1cccs1
inactive: growth inhibition [1] -0.825% | growth inhibition [2] -11.5% | viability increase [3] -0.88% | viability [4] 103% | viability [5] 102% | inhibition [6] 0.23% | RAM network inhibition [7] 3.11%

Cc1nc(CNS(=O)(=O)c2ccc3c(c2)CCCC3)cs1
inactive: growth inhibition [1] -5.81% | growth inhibition [2] -2.64% | viability increase [3] -1.72% | viability [4] 96.7% | viability [5] 73.8% | inhibition [6] 1.51% | RAM network inhibition [7] 0.22%

COc1ccccc1NC(=O)CSc1nc2sc(C)c(C)c2c(=O)n1Cc1ccco1
inactive: growth inhibition [1] 9.68% | growth inhibition [2] 9.95% | viability increase [3] -3.07% | viability [4] 91% | viability [5] 92% | inhibition [6] 2.17% | RAM network inhibition [7] 3.57%

O=C(CC1Oc2ccccc2NC1=O)NC1CCCC1 (configuration not stated)
inactive: growth inhibition [1] 1.69% | growth inhibition [2] 2.71% | viability increase [3] 0.05% | viability [4] 103% | viability [5] 102% | inhibition [6] 1.33% | RAM network inhibition [7] 0.1%

Cc1ccc(OCC(=O)n2nc(C)cc2C)c(Br)c1
inactive: growth inhibition [1] -17.8% | growth inhibition [2] -0.465% | viability increase [3] -2.35% | viability [4] 93.9% | viability [5] 94.3% | inhibition [6] 0.89% | RAM network inhibition [7] 0.1%

Cc1ccn2cc(CCNC(=O)c3ccc(Br)o3)nc2c1
inactive: growth inhibition [1] -10.6% | growth inhibition [2] -12.7% | viability increase [3] -0.26% | viability [4] 93.8% | viability [5] 95.4% | inhibition [6] 3.01% | RAM network inhibition [7] 4.83%

CCC1Oc2nc(SC)nnc2-c2ccccc2N1C(=O)c1ccccc1 (configuration not stated)
inactive: growth inhibition [1] -2.41% | growth inhibition [2] -2.26% | viability increase [3] -5.16% | viability [4] 70.6% | viability [5] 58.1% | inhibition [6] 1.03% | RAM network inhibition [7] 3.93%

COc1cc(NC(=O)C(F)(F)F)cc(OC)c1
inactive: growth inhibition [1] -10.5% | growth inhibition [2] -13.3% | viability increase [3] -0.69% | viability [4] 98.2% | viability [5] 108% | inhibition [6] 0.22% | RAM network inhibition [7] 1.3%

COc1cc(C(=O)NCCc2cn3ccccc3n2)cc(OC)c1OC
inactive: growth inhibition [1] -9.42% | growth inhibition [2] -6.93% | viability increase [3] -2.78% | viability [4] 98.4% | viability [5] 95.9% | inhibition [6] 2.1% | RAM network inhibition [7] 2.62%

CC(=O)Oc1ccc(C(=O)Nc2nccs2)cc1
inactive: growth inhibition [1] -7.33% | growth inhibition [2] -14.7% | viability increase [3] -4.75% | viability [4] 88.2% | viability [5] 80.3% | inhibition [6] 3.5% | RAM network inhibition [7] 0.1%

N#CC1(c2ccccc2)CCCN1C(=O)c1ccco1 (configuration not stated)
inactive: growth inhibition [1] -3.57% | growth inhibition [2] 3.69% | viability increase [3] -1.54% | viability [4] 104% | viability [5] 101% | inhibition [6] 2.25% | RAM network inhibition [7] 3.1%

COCCNC(=O)CS(=O)(=O)Cc1nc(-c2ccc(C)cc2)oc1C
inactive: growth inhibition [1] -7.2% | growth inhibition [2] -29% | viability increase [3] -0.43% | viability [4] 95.1% | viability [5] 95.3% | inhibition [6] -0.325% | RAM network inhibition [7] 3.68%

COC(=O)c1ccc2c(c1)NC(=O)C1CCCN21 (configuration not stated)
inactive: growth inhibition [1] 7.72% | growth inhibition [2] 12.4% | viability increase [3] -0.72% | viability [4] 91.2% | viability [5] 89.8% | inhibition [6] 0.305% | RAM network inhibition [7] -1.29%

COC(=O)CN1C(=O)C(O)(CC(=O)c2ccc(Br)cc2)c2ccccc21 (configuration not stated)
inactive: growth inhibition [1] 5.54% | growth inhibition [2] 11.5% | viability increase [3] -2.96% | viability [4] 92.4% | viability [5] 96.6% | inhibition [6] 0.785% | RAM network inhibition [7] 3.19%

CC(C)(C)SCCNS(=O)(=O)c1ccc(F)cc1
inactive: growth inhibition [1] -4.57% | growth inhibition [2] 3.38% | viability increase [3] 0.35% | viability [4] 94.2% | viability [5] 89.5% | inhibition [6] 0.725% | RAM network inhibition [7] 0.56%

O=c1c2ccccc2ncn1-c1ccc2c(c1)OCCO2
inactive: growth inhibition [1] -2.29% | growth inhibition [2] -19.6% | viability increase [3] -0.34% | viability [4] 101% | viability [5] 94% | inhibition [6] 0.6% | RAM network inhibition [7] 0.78%

CCN(CC)CC(=O)n1c2c(c3ccccc31)CCCC2
inactive: growth inhibition [1] 4.59% | growth inhibition [2] -2.73% | viability increase [3] -1.1% | viability [4] 94.5% | viability [5] 99.5% | inhibition [6] 0.57% | RAM network inhibition [7] 0.67%

COc1ccc(-n2c(SCC(=O)Nc3cc(C)on3)nc3c(c2=O)SCC3)cc1
inactive: growth inhibition [1] -13.1% | growth inhibition [2] -6.83% | viability increase [3] 0.28% | viability [4] 112% | viability [5] 95.5% | inhibition [6] 4.46% | RAM network inhibition [7] 6.81%

Cc1cc(Nc2cc(F)ccc2C)n2nc(C)nc2n1
inactive: growth inhibition [1] -12.4% | growth inhibition [2] -7.35% | viability increase [3] -2.3% | viability [4] 105% | viability [5] 95% | inhibition [6] 1.03% | RAM network inhibition [7] 6.29%

COc1ccc(NC(=O)CSc2nnc(Cn3c(=O)sc4ccccc43)n2C)cc1
inactive: growth inhibition [1] -3.85% | growth inhibition [2] 7.49% | viability increase [3] -4.99% | viability [4] 111% | viability [5] 98.4% | inhibition [6] 2.43% | RAM network inhibition [7] 1.51%

Cc1ccc(N2CC(c3nc4ccccc4n3C)CC2=O)cc1C (configuration not stated)
inactive: growth inhibition [1] -4.58% | growth inhibition [2] -2.28% | viability increase [3] -1.22% | viability [4] 103% | viability [5] 105% | inhibition [6] 0.94% | RAM network inhibition [7] 3.07%

O=C(c1ccc(NC2=NC3CS(=O)(=O)CC3S2)cc1)N1CCN(C(=O)c2ccco2)CC1 (configuration not stated)
inactive: growth inhibition [1] -12.1% | growth inhibition [2] -8.33% | viability increase [3] 0.69% | viability [4] 104% | viability [5] 98.3% | inhibition [6] 2.96% | RAM network inhibition [7] 4.06%

Nn1c(SCc2ccccc2)nnc1-c1ccco1
inactive: growth inhibition [1] -8.86% | growth inhibition [2] 3.38% | viability increase [3] -3.7% | viability [4] 99.2% | viability [5] 93% | inhibition [6] 0.67% | RAM network inhibition [7] -1.12%

Cc1cc2nsnc2c(S(=O)(=O)NCC(=O)O)c1C
inactive: growth inhibition [1] -7.75% | growth inhibition [2] -1.79% | viability increase [3] 1.73% | viability [4] 100% | viability [5] 102% | inhibition [6] 2.25% | RAM network inhibition [7] 0.2%

CCCCN=C(C)C1=C(O)CSC1=O
inactive: growth inhibition [1] -1.78% | growth inhibition [2] 4.99% | viability increase [3] -1.7% | viability [4] 104% | viability [5] 99.7% | inhibition [6] 2% | RAM network inhibition [7] 3.8%

Cc1ccc(NC(=O)C2CCCN(S(=O)(=O)c3ccc4c(c3)oc(=O)n4C)C2)nc1 (configuration not stated)
inactive: growth inhibition [1] -7.92% | growth inhibition [2] -2.67% | viability increase [3] -0.05% | viability [4] 101% | viability [5] 101% | inhibition [6] 1.09% | RAM network inhibition [7] -2.07%

C=CCn1c(=O)/c(=C/c2cc(OC)c(OC)c(OC)c2)s/c1=C(/C#N)c1nc2ccccc2n1C
inactive: growth inhibition [1] -4.25% | growth inhibition [2] 8.29% | viability increase [3] -3.61% | viability [4] 46.3% | viability [5] 50.9% | inhibition [6] 3.67% | RAM network inhibition [7] 4.52%

COc1ccc(S(=O)(=O)N2CCN(C)CC2)cc1Br
inactive: growth inhibition [1] -1.05% | growth inhibition [2] 9.22% | viability increase [3] -2.75% | viability [4] 95% | viability [5] 92% | inhibition [6] 1.01% | RAM network inhibition [7] -0.01%

Cn1c(Cn2c(=O)sc3ccccc32)nnc1SCC(=O)NCc1ccc(F)cc1
inactive: growth inhibition [1] -13.5% | growth inhibition [2] -17.4% | viability increase [3] -1.09% | viability [4] 104% | viability [5] 95% | inhibition [6] 3.3% | RAM network inhibition [7] 2.63%

O=CN1CCN(C(C(=O)NC2CCCC2)c2ccc(Cl)cc2)CC1 (configuration not stated)
inactive: growth inhibition [1] -7.98% | growth inhibition [2] 4.62% | viability increase [3] -1.14% | viability [4] 86.2% | viability [5] 88.5% | inhibition [6] 0.795% | RAM network inhibition [7] 2.38%

COc1cc(C(=O)N2CCN(C(=O)c3ccco3)CC2)cc(OC)c1OC
inactive: growth inhibition [1] -7.33% | growth inhibition [2] -2.3% | viability increase [3] -0.58% | viability [4] 100% | viability [5] 97.5% | inhibition [6] 0.16% | RAM network inhibition [7] 6.85%
